Data reported in ChEMBL document CHEMBL4251593, “Nontoxic combretafuranone analogues with high in vitro antibacterial activity” (Eur J Med Chem, 2018).
≈ marks a conversion by molar mass, not a printed value. Calls of active or inactive are those of the source. The calls are words filed in the database; no cut-off is given here.

Key:
Enterococcus sp. [1] = test: Antibacterial activity against Enterococcus sp. HK14365/08 clinical isolate after 24 hrs by microdilution assay; format: functional; conditions: HK14365/08, 24 h
Lichtheimia corymbifera = test: Antifungal activity against Absidia corymbifera 272 up to 1 mM after 24 to 48 hrs by microdilution assay; format: functional, organism-based
Procedure, shortened: (§1)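 Fungal microdilution following modified CLSI M27-A3/M38-A2, in RPMI 1640 with L-glutamine and 0.165 M MOPS at pH 7.0, with DMSO no more than 2% final. Compounds were 2-fold serially diluted from 2000 to 0.488 µmol/l. The inoculum was 5×10^3 cfu/ml. Incubation was at 35 °C, read visually at 24/48 h (T. mentagrophytes at 72/120 h). MIC was IC80 for yeasts and IC50 for filamentous fungi, determined twice in duplicate.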

Candida albicans [2] = test: Antifungal activity against Candida albicans ATCC 44859 up to 1 mM after 24 to 48 hrs by microdilution assay; format: functional, organism-based; procedure, shortened: as §1
HepG2 [3] = test: Cytotoxicity against human HepG2 cells assessed as reduction in cell viability after 48 hrs by ATPlite-based luminescent assay; conditions: HepG2, 48 h
Procedure, shortened: (§2)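 Cells were grown […] with 10% FBS, glutamax, NEAA and pen/strep at 37 °C, 5% CO2. Media were DMEM for RPE-1, HepG2 and BJ (BJ plus 10 ng/ml bFGF), F-12K for PC3, and IMDM for K562/HL-60. Cells were seeded at 500 per well and dosed from DMSO at 12 concentrations, 40 µM to 1 nM, in triplicate. After 48 h, intracellular ATP was read by luminescence. ED50 was obtained by variable-slope nonlinear regression.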

Escherichia coli [4] = test: Antibacterial activity against Escherichia coli ATCC 8739 after 48 hrs by microdilution assay; format: functional; conditions: ATCC 8739, 48 h
Procedure, shortened: (§3)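 Broth microdilution in Mueller-Hinton medium buffered to pH 7.4 (±0.2), with DMSO as diluent at no more than 2% final. Compounds were tested as 2-fold serial dilutions from 2000 to 0.488 µmol/l. The inoculum was 0.5 McFarland (1.5×10^8 cfu/ml). Plates were held at 37 °C and read visually at 24 and 48 h. MIC was taken as 95% growth inhibition versus control, determined twice in duplicate.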

K562 [5] = test: Cytotoxicity against human K562 cells assessed as reduction in cell viability after 48 hrs by ATPlite-based luminescent assay; conditions: K562, 48 h; procedure, shortened: as §2
Escherichia coli [6] = test: Antibacterial activity against Escherichia coli ATCC 8739 after 24 hrs by microdilution assay; format: functional; conditions: ATCC 8739, 24 h; procedure, shortened: as §3
[7] = system: Staphylococcus epidermidis; test: Antibacterial activity against Staphylococcus epidermidis HK6966/08 clinical isolate after 24 hrs by microdilution assay; format: functional; conditions: HK6966/08, 24 h
HL-60 [8] = test: Cytotoxicity against human HL60 cells assessed as reduction in cell viability after 48 hrs by ATPlite-based luminescent assay; conditions: HL-60, 48 h; procedure, shortened: as §2
Trichosporon asahii = test: Antifungal activity against Trichosporon asahii 1188 clinical isolate up to 1 mM after 24 to 48 hrs by microdilution assay; format: functional, organism-based; procedure, shortened: as §1
Klebsiella pneumoniae [9] = test: Antibacterial activity against Klebsiella pneumoniae HK14368/08 clinical isolate after 24 hrs by microdilution assay; format: functional; conditions: HK14368/08, 24 h
Staphylococcus aureus [10] = test: Antibacterial activity against Staphylococcus aureus ATCC 6538 after 48 hrs by microdilution assay; format: functional; conditions: ATCC 6538, 48 h
Klebsiella pneumoniae [11] = test: Antibacterial activity against Klebsiella pneumoniae HK11750/08 clinical isolate after 24 hrs by microdilution assay; format: functional; conditions: HK11750/08, 24 h
MCF7 = test: Cytotoxicity against human MCF7 cells assessed as reduction in cell viability after 48 hrs by ATPlite-based luminescent assay; conditions: MCF7, 48 h
BJ = test: Cytotoxicity against human BJ cells assessed as reduction in cell viability after 48 hrs by ATPlite-based luminescent assay; procedure, shortened: as §2
Candida albicans [12] = test: Antifungal activity against Candida albicans ATCC 90028 up to 1 mM after 24 to 48 hrs by microdilution assay; format: functional, organism-based; procedure, shortened: as §1
TERT-RPE1 [13] = test: Induction of apoptosis in human RPE1 cells assessed as caspase 3/7 activity after 24 hrs by caspase-glo luminescent assay; format: cell-based; conditions: RPE-1, 24 h
Procedure, shortened: (§4)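 Cells were seeded at 500 per well in their growth media and exposed to 12 concentrations from 40 µM to 1 nM, delivered from DMSO, in triplicate. After 24 h, caspase-3/7 activity was read by Caspase-Glo luminescence. Data were normalized and ED50 was fitted by variable-slope nonlinear regression.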

Klebsiella pneumoniae [14] = test: Antibacterial activity against Klebsiella pneumoniae HK14368/08 clinical isolate after 48 hrs by microdilution assay; format: functional; conditions: HK14368/08, 48 h
Nakaseomyces glabratus = test: Antifungal activity against Candida glabrata 20/I clinical isolate up to 1 mM after 24 to 48 hrs by microdilution assay; format: functional, organism-based; procedure, shortened: as §1
Pseudomonas aeruginosa [15] = test: Antibacterial activity against Pseudomonas aeruginosa ATCC 9027 after 24 hrs by microdilution assay; format: functional; conditions: ATCC 9027, 24 h; procedure, shortened: as §3
Clavispora lusitaniae = test: Antifungal activity against Candida lusitaniae 2446/I clinical isolate up to 1 mM after 24 to 48 hrs by microdilution assay; format: functional, organism-based; procedure, shortened: as §1
PC-3 [16] = test: Cytotoxicity against human PC3 cells assessed as reduction in cell viability after 48 hrs by ATPlite-based luminescent assay; conditions: PC-3, 48 h; procedure, shortened: as §2
HL-60 [17] = test: Induction of apoptosis in human HL60 cells assessed as caspase 3/7 activity after 24 hrs by caspase-glo luminescent assay; format: cell-based; conditions: HL-60, 24 h; procedure, shortened: as §4
Pseudomonas aeruginosa [18] = test: Antibacterial activity against Pseudomonas aeruginosa ATCC 9027 after 48 hrs by microdilution assay; format: functional; conditions: ATCC 9027, 48 h; procedure, shortened: as §3
Enterococcus sp. [19] = test: Antibacterial activity against Enterococcus sp. HK14365/08 clinical isolate after 48 hrs by microdilution assay; format: functional; conditions: HK14365/08, 48 h
HepG2 [20] = test: Induction of apoptosis in human HepG2 cells assessed as caspase 3/7 activity after 24 hrs by caspase-glo luminescent assay; format: cell-based; conditions: HepG2, 24 h; procedure, shortened: as §4
TERT-RPE1 [21] = test: Cytotoxicity against human RPE1 cells assessed as reduction in cell viability after 48 hrs by ATPlite-based luminescent assay; conditions: RPE-1, 48 h; procedure, shortened: as §2
Staphylococcus aureus [22] = test: Antibacterial activity against methicillin-resistant Staphylococcus aureus HK5996/08 clinical isolate after 48 hrs by microdilution assay; format: functional; conditions: HK5996/08, 48 h
Klebsiella pneumoniae [23] = test: Antibacterial activity against Klebsiella pneumoniae HK11750/08 clinical isolate after 48 hrs by microdilution assay; format: functional; conditions: HK11750/08, 48 h
Candida parapsilosis = test: Antifungal activity against Candida parapsilosis ATCC 22019 up to 1 mM after 24 to 48 hrs by microdilution assay; format: functional, organism-based; procedure, shortened: as §1
Staphylococcus aureus [24] = test: Antibacterial activity against methicillin-resistant Staphylococcus aureus HK5996/08 clinical isolate after 24 hrs by microdilution assay; format: functional; conditions: HK5996/08, 24 h
PC-3 [25] = test: Induction of apoptosis in human PC3 cells assessed as caspase 3/7 activity after 24 hrs by caspase-glo luminescent assay; format: cell-based; conditions: PC-3, 24 h; procedure, shortened: as §4
Staphylococcus aureus [26] = test: Antibacterial activity against Staphylococcus aureus ATCC 6538 after 24 hrs by microdilution assay; format: functional; conditions: ATCC 6538, 24 h
K562 [27] = test: Induction of apoptosis in human K562 cells assessed as caspase 3/7 activity after 24 hrs by caspase-glo luminescent assay; format: cell-based; conditions: K562, 24 h; procedure, shortened: as §4
Aspergillus fumigatus = test: Antifungal activity against Aspergillus fumigatus 231 up to 1 mM after 24 to 48 hrs by microdilution assay; format: functional, organism-based; procedure, shortened: as §1
[28] = system: Staphylococcus epidermidis; test: Antibacterial activity against Staphylococcus epidermidis HK6966/08 clinical isolate after 48 hrs by microdilution assay; format: functional; conditions: HK6966/08, 48 h
[29] = system: Trichophyton mentagrophytes; test: Antifungal activity against Trichophyton mentagrophytes 445 up to 1 mM after 72 to 120 hrs by microdilution assay; format: functional, organism-based; procedure, shortened: as §1
Candida tropicalis = test: Antifungal activity against Candida tropicalis 156 clinical isolate up to 1 mM after 24 to 48 hrs by microdilution assay; format: functional, organism-based; procedure, shortened: as §1
Pichia kudriavzevii [30] = test: Antifungal activity against Candida krusei E28 clinical isolate up to 1 mM after 24 to 48 hrs by microdilution assay; format: functional, organism-based; procedure, shortened: as §1
Pichia kudriavzevii [31] = test: Antifungal activity against Candida krusei ATCC 6258 up to 1 mM after 24 to 48 hrs by microdilution assay; format: functional, organism-based; procedure, shortened: as §1

Structure (SMILES): Cc1ccc(C2=C(c3ccc(Br)cc3)C(=O)OC2CO)cc1 (stereo not given)
- MIC95 (Enterococcus sp. [1]): 500 µM (≈ 180 µg/mL)
- Activity (Lichtheimia corymbifera): inactive
- Activity (Candida albicans [2]): inactive
- IC50 (HepG2 [3]): > 40 µM
- MIC95 (Escherichia coli [4]): > 500 µM
- IC50 (K562 [5]): 31.4 µM
- MIC95 (Escherichia coli [6]): > 500 µM
- MIC95 [7]: 62.5 µM (≈ 22.5 µg/mL)
- IC50 (HL-60 [8]): 21.3 µM
- Activity (Trichosporon asahii): inactive
- MIC95 (Klebsiella pneumoniae [9]): > 500 µM
- MIC95 (Staphylococcus aureus [10]): 15.6 µM (≈ 5.61 µg/mL)
- MIC95 (Klebsiella pneumoniae [11]): > 500 µM
- IC50 (MCF7): > 40 µM
- IC50 (BJ): > 40 µM
- Activity (Candida albicans [12]): inactive
- IC50 (TERT-RPE1 [13]): > 40 µM
- MIC95 (Klebsiella pneumoniae [14]): > 500 µM
- Activity (Nakaseomyces glabratus): inactive
- MIC95 (Pseudomonas aeruginosa [15]): > 500 µM
- Activity (Clavispora lusitaniae): inactive
- IC50 (PC-3 [16]): > 40 µM
- IC50 (HL-60 [17]): > 40 µM
- MIC95 (Pseudomonas aeruginosa [18]): > 500 µM
- MIC95 (Enterococcus sp. [19]): > 500 µM
- IC50 (HepG2 [20]): > 40 µM
- IC50 (TERT-RPE1 [21]): > 40 µM
- MIC95 (Staphylococcus aureus [22]): 62.5 µM (≈ 22.5 µg/mL)
- MIC95 (Klebsiella pneumoniae [23]): > 500 µM
- Activity (Candida parapsilosis): inactive
- MIC95 (Staphylococcus aureus [24]): 62.5 µM (≈ 22.5 µg/mL)
- IC50 (PC-3 [25]): > 40 µM
- MIC95 (Staphylococcus aureus [26]): 15.6 µM (≈ 5.61 µg/mL)
- IC50 (K562 [27]): 46.7 µM
- Activity (Aspergillus fumigatus): inactive
- MIC95 [28]: 62.5 µM (≈ 22.5 µg/mL)
- Activity [29]: inactive
- Activity (Candida tropicalis): inactive
- Activity (Pichia kudriavzevii [30]): inactive
- Activity (Pichia kudriavzevii [31]): inactive
